Source: PMC3823100 (Journal of Cellular and Molecular Medicine, 2011)
Like-named read-outs stand apart in the source and are kept apart here.

How the values were obtained:
Assay type in all cases: cell-based, human
[1] = system: DLD1 cells; assay: MTT cytotoxicity assay; details: read-out: IC50 (μM) ± S.D. DLD1; 72 hrs treatment, MTT test
[2] = system: HFF-1 fibroblasts; assay: MTT cytotoxicity assay, non-tumour cells; details: read-out: IC50 (μM) ± S.D. HFF-1, 72 hrs treatment, MTT test
[3] = system: HCT-15 cells; assay: MTT cytotoxicity assay; details: read-out: IC50 (μM) ± S.D. HCT-15; 72 hrs treatment, MTT test
Procedure, shortened: (§1)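 Cells grown with 10% foetal calf serum, penicillin/streptomycin and 2 mM L-glutamine (HCT-15 in RPMI, SW480 in DMEM). Exposed 72 hrs to increasing concentrations diluted from 1 mg/ml stocks in physiological solution, then MTT read-out. Mean absorbance per dose expressed as % of control versus concentration. IC50 from four-parameter logistic fit. Means ± S.D. of at least three measurements.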

[4] = system: LoVo cells; assay: MTT cytotoxicity assay; details: read-out: IC50 (μM) ± S.D. LoVo, MTT test
[5] = system: MRC-5 fibroblasts; assay: MTT cytotoxicity assay, non-tumour cells; details: read-out: IC50 (μM) ± S.D. MRC-5, 72 hrs treatment, MTT test
[6] = system: SW480 cells; assay: MTT cytotoxicity assay; details: read-out: IC50 (μM) ± S.D. SW480; 72 hrs treatment, MTT test
Procedure, shortened: as §1

[7] = system: LoVo–OxPt cells; assay: MTT cytotoxicity assay, oxaliplatin-resistant cells; details: read-out: IC50 (μM) ± S.D. LoVo–OxPt; 48 hrs treatment, MTT test
[8] = system: caspase-3/-7, -6, -8, -9 in LoVo cells; assay: Caspase activation; details: 12 or 24 hrs
Procedure, shortened: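 LoVo cells (10⁶) exposed 12 or 24 hrs, then lysed in 1% Triton X-100, sucrose, 5 mM EDTA, 10 mM Tris-HCl, 2 mM DTT (pH 7.6). Lysate protein incubated 60 min at 37°C with fluorogenic AMC substrates: Ac-DEVD (caspase-3/-7), Ac-VEID (-6), Ac-IETD (-8), Ac-LEHD (-9). AMC release read at ex 370/em 460 nm. Means of at least three independent experiments ± S.D.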

[9] = system: LoVo cells; assay: Nuclear DNA fragmentation ELISA; details: 12 hr treatment, IC50 concentration
[10] = system: cytochrome c release in LoVo cells; assay: Cytochrome c release; details: IC50 concentration, 12 hrs (CP also 6 and 24 hrs)
Procedure, shortened: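 LoVo cells (30 × 10⁶) were exposed to the test compound for 12 hrs. Cytochrome c release was then assessed by Western blotting. Values are means ± S.D. of at least three measurements.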

[11] = system: LoVo cells; assay: Alkaline single-cell gel electrophoresis assay; details: 12 hrs, IC50 concentration

Row | Compound | IC50 [1] | IC50 [2] | IC50 [3] | IC50 ([4]; 72 hrs treatment) | IC50 [5] | IC50 [6] | IC50 [7] | caspase-3/-7, -6, -8, -9 activity (free AMC) [8] | increase in histone-DNA formation compared to controls [9] | IC50 ([4]; 48 hrs treatment) | cytochrome c release [10] | comet appearance / electrophoretic migration of DNA fragments [11]
1 | N.N.[Cl][Pt][Cl] [CisPt, Cisplatin] | 8.01 ± 2.22 µM | 23.4 ± 1.97 µM | 16.6 ± 2.63 µM | 9.02 ± 1.34 µM | 19.7 ± 1.31 µM | 25.2 ± 3.33 µM |  |  |  |  |  | 
2 | O=C1[O][Pt]2([NH][C@@H]3CCCC[C@H]3[NH]2)[O]C1=O [OxPt, oxaliplatin] | 5.81 ± 1.93 µM | 27.1 ± 1.29 µM | 2.37 ± 0.58 µM | 0.33 ± 0.17 µM | 23.9 ± 1.35 µM | 4.2 ± 0.75 µM | 10.9 ± 1.34 µM | substantial activation of all caspases | roughly 30 fold | 2.05 ± 0.43 µM | substantial cytohrome c release | significant increase in comet appearance
